Results on one molecule are retold here after ChEMBL document CHEMBL4673248, “Discovery and Characterization of BAY 1214784, an Orally Available Spiroindoline Derivative Acting as a Potent and Selective Antagonist of the Human Gonadotropin-Releasing Hormone Receptor as Proven in a First-In-Human Study in Postmenopausal Women” (J Med Chem, 2020).

A short description of series [1]: Intrinsic clearance in Han Wistar rat hepatocytes at 1 uM measured up to 90 mins by LC/MS/MS analysis. The class given is ADME, cell-based, Hepatocyte. The note with it: Han Wistar, read-out: CLH (converted).
Series [2] in a line: Efflux ratio of apparent permeability across basolateral to apical side over apical to basolateral side in human Caco2 cells at 2 uM measured after 2 hrs by LC-MS/MS analysis. The format is ADME, cell-based. The note with it: Caco-2. In outline:
(§1)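 Caco-2 monolayers grown 15 d, integrity checked by TEER. Compound 2 µM added apical or basolateral in FCS-free HEPES carbonate buffer pH 7.2, incubated 2 h at 37 °C. Both compartments sampled before and after, analysed by LC-MS/MS after MeOH precipitation. Papp computed from receiver peak area, surface area and time. Efflux ratio taken as Papp B–A/Papp A–B.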

A further series deals with Cytochrome P450 2C9 (Homo sapiens, UniProt P11712). Kind of series: Inhibition of CYP2C9 in human liver microsomes using diclofenac as substrate by LC-MS/MS analysis. The class given is ADME. On the technique in general: Liver microsomes are a subcellular fraction often used to study metabolism.
Sequence of Cytochrome P450 2C9 (P11712 whole entry): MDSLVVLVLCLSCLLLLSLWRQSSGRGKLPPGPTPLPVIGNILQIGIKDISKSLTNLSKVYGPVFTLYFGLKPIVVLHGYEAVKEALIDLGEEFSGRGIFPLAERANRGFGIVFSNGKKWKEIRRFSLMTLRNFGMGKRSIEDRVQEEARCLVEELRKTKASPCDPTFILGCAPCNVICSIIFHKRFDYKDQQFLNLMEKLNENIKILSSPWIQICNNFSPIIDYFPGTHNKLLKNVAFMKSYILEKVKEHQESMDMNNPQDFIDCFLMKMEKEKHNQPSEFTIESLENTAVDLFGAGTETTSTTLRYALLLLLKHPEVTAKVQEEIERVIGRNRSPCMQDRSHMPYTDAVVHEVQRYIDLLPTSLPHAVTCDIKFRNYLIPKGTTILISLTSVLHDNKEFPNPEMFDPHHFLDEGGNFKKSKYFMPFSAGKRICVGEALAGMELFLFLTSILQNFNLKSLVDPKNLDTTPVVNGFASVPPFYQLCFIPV
A short description of series [3]: Aqueous solubility of compound at pH 6.5 incubated for 24 hrs under shaking condition by HPLC-MS/MS analysis. The note with it: aqueous solution. The class given is physicochemical. The essentials:
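Compound from 1 mM DMSO solution, pH 6.5 buffer added, shaken 24 h at rt. Filtered, dissolved compound quantified by HPLC-MS/MS.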

Another series has as its target Cytochrome P450 3A4 (Homo sapiens, UniProt P08684). Description: Irreversible inhibition of CYP3A4 in human liver microsomes using midazolam as substrate. The format is ADME.
Series [4] can be described thus: Oral bioavailability in Wistar rat at 2 mg/kg by LC-MS/MS analysis. The format is ADME, organism-based. The conditions noted are these: in vivo.
Series [5] can be described thus: Apparent permeability across apical to basolateral side in human Caco2 cells at 2 uM measured after 2 hrs by LC-MS/MS analysis. The note with it: Caco-2. The class given is ADME, cell-based. The essentials:
as §1
On the technique in general: Caco-2 cells form a polarised layer with tight junctions and transporters.

For a further series, the system named is Homo sapiens. Description: Suppression of plasma luteinizing hormone level in postmenopausal woman at 300 mg, po administered as single dose using SMEDDS formulation by ECLIA relative to control. The format is functional.
A further series deals with T1, Cytochrome P450 1A2 (Homo sapiens, UniProt P05177).
T1 sequence (P05177 whole entry): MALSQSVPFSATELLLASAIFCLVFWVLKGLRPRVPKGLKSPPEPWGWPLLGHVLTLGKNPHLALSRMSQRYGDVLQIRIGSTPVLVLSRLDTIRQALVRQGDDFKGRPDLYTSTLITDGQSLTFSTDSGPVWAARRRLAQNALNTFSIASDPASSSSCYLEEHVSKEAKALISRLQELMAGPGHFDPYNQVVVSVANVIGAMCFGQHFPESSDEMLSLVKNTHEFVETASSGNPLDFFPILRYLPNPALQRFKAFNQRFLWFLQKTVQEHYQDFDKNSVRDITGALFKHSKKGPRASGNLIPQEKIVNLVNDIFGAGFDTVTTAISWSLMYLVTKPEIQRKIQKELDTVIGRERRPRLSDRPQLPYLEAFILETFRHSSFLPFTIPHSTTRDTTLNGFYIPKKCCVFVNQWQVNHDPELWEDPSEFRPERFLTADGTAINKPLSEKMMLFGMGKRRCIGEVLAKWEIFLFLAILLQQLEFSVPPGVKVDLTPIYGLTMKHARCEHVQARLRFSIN
Description: Inhibition of CYP1A2 in human liver microsomes using phenacetin as substrate by LC-MS/MS analysis. The format is ADME.

The target of the next series is Cytochrome P450 2D6 (Homo sapiens, UniProt P10635). Kind of series: Inhibition of CYP2D6 in human liver microsomes using dextromethorphan as substrate by LC-MS/MS analysis. The class given is ADME.
Sequence of Cytochrome P450 2D6 (P10635 whole entry): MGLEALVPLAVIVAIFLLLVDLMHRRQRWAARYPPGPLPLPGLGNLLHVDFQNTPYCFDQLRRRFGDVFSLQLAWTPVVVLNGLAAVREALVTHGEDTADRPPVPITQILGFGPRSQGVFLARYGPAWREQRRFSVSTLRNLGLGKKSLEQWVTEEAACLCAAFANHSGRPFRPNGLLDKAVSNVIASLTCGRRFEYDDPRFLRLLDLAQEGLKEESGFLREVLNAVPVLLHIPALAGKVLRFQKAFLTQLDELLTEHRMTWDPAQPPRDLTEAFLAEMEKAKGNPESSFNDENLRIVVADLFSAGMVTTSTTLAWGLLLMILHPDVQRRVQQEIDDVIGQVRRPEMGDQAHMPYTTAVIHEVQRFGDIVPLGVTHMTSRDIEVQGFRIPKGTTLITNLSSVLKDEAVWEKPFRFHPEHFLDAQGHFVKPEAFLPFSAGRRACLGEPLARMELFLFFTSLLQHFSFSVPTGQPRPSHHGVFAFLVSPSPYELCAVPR
A short description of series [6]: Clearance in Wistar rat at 0.5 mg/kg, iv by LC-MS/MS analysis. The class given is ADME, organism-based. The note with it: Wistar, in vivo.
Another series has as its target Cannabinoid receptor 1 (Homo sapiens, UniProt P21554). Description: Inhibition of CB1 receptor (unknown origin).
A short description of series [7]: Clearance in dog hepatocytes. The class given is ADME, cell-based, Canis lupus familiaris, Hepatocyte.
Series [8] in a line: Maximum oral bioavailability in cynomolgus monkey liver microsomes based well stirred liver model. The format is ADME, Macaca fascicularis, Microsome. The conditions noted are these: read-out: Fmax.
A short description of series [9]: Maximum oral bioavailability in rat liver microsomes based well stirred liver model at 1 uM measured after 2 to 60 mins in presence of NADP generating system by LC-MS/MS analysis. The conditions noted are these: time 2-60 min, read-out: Fmax. The class given is ADME, Microsome.
The target in series [10] is T2, Gonadotropin-releasing hormone receptor (Homo sapiens, UniProt P30968).
T2 sequence (P30968 whole entry): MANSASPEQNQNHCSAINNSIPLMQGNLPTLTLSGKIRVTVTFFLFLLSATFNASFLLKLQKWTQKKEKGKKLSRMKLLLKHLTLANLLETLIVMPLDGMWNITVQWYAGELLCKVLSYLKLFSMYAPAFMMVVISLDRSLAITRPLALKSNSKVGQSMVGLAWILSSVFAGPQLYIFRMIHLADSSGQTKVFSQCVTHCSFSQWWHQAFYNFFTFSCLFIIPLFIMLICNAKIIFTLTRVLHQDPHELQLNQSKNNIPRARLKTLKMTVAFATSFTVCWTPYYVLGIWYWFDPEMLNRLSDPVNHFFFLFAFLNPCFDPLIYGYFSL
Description: Inhibition of Tag-lite green-labeled agonist binding to terbium fluorophore-labeled human N-terminal SNAP-tag GnRh receptor expressed in HEK293 cells by TR-FRET assay. The format is cell-based. The essentials:
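Frozen transiently transfected HEK293 with Tb-labelled SNAP-tag hGnRH-R, 5.6 × 10^4 cells/well in Tag-lite buffer. Green-labelled agonist 4 nM. Nonspecific wells received buserelin 10 µM. Incubated 60 min at rt, TR-FRET 520/495 nm ratio read.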
A general note: Time-resolved FRET reads energy transfer from a long-lived donor to a nearby acceptor.

A short description of series [11]: Half life in Wistar rat at 0.5 mg/kg, iv by LC-MS/MS analysis. The class given is ADME, organism-based. The note with it: in vivo.
Series [12] in a line: Clearance in cynomolgus monkey liver microsomes. The class given is ADME, Macaca fascicularis, Microsome.
Series [13] deals with T2, Gonadotropin-releasing hormone receptor. Description: Inhibition of Tag-lite green-labeled agonist binding to terbium fluorophore-labeled human N-terminal SNAP-tag GnRh receptor expressed in HEK293 cells assessed as dissociation constant by TR-FRET assay. The format is cell-based.
Series [14] is described as follows: Clearance in dog liver microsomes. The class given is ADME, Canis lupus familiaris, Microsome.
A further series concerns Rattus norvegicus. Kind of series: Suppression of ovariectomized-induced increase in plasma luteinizing hormone level in po dosed Wistar Han rat measured up to 24 hrs. The format is functional. The note with it: time hrs <=24. The essentials: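 Ovariectomized rats given single oral doses, range 1 to 30 mg/kg. Plasma LH followed over time, with cetrorelix at 0.1 mg/kg sc as reference. ED50 calculated from the dose-response.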

Values after ≈ are worked out from the molar mass of the structure shown.

Sequence of Cannabinoid receptor 1 (P21554 whole entry): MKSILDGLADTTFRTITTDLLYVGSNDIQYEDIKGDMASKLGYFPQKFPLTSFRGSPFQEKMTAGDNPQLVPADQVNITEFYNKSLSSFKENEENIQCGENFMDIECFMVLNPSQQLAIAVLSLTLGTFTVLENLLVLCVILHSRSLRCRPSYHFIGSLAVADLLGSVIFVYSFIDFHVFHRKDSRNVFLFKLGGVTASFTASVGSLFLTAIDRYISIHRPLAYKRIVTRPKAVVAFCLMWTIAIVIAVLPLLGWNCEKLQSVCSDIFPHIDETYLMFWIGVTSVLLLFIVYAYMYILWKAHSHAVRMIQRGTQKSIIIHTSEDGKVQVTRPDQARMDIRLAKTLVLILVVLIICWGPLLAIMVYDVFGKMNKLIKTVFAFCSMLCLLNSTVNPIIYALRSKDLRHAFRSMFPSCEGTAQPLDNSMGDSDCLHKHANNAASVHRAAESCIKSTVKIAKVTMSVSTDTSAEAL
Sequence of Cytochrome P450 3A4 (P08684 whole entry): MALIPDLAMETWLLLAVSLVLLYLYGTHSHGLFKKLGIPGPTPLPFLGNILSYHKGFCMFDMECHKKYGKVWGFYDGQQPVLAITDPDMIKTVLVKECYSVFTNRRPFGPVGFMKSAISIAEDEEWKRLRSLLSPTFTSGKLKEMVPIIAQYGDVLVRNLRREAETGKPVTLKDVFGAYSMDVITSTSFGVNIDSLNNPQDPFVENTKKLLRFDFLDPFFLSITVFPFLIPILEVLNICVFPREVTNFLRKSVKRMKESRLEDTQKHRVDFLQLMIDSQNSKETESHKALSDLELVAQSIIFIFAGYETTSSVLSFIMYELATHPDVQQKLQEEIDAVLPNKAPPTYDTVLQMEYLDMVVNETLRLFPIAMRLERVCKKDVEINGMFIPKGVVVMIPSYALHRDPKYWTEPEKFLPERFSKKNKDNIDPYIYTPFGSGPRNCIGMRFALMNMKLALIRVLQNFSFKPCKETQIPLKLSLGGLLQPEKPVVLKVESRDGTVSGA

Broadly, the efflux ratio is a quotient of directional permeabilities that is used to spot active efflux. As a reminder, the IC50 is the concentration at which inhibition is half-maximal. As usually defined, the solubility is how much of the substance goes into solution per volume. Broadly, the bioavailability is dose-corrected exposure relative to a reference, in per cent. As a reminder, the Papp A→B is the apparent permeability from the apical to the basolateral side of a cell layer. Usually clearance stands for the rate of elimination divided by the concentration. What is called half-life is the time in which the quantity being followed falls by half. As a reminder, the Kd is a measure of binding affinity in units of concentration. The ED50 is the dose that gives a 50% effect, or the effect in half of the subjects. Turning to `O=C(NCc1ncc(C(F)(F)F)cc1Cl)c1ccc2c(c1)C1(CCS(=O)(=O)CC1)[C@H](C1CC1)N2S(=O)(=O)c1ccc(F)cc1` [BAY-784], the CLint scaled at 1 µM in series [1] was 12.5 mL/min/kg. The efflux ratio at 2 h, 2 µM in series [2] amounted to 10. The IC50 was over 10 µM against Cytochrome P450 2C9; over 10 µM on Cytochrome P450 3A4; over 10 µM against Cytochrome P450 1A2; over 10 µM against Cytochrome P450 2D6; 3.4 µM against Cannabinoid receptor 1; 27 nM in [10]. The same molecule came in with a solubility at 24 h in series [3] of 7.1 µg/mL (≈ 10.6 µM). In addition, the bioavailability in series [4] came out at 48%. The Papp A→B at 2 h, 2 µM in [5] amounted to 1.3 ×10⁻⁶ cm/s. The molecule further displayed an Activity with Homo sapiens of 49%. Also, the clearance in [6] is 9 mL/min/kg. The CLH in [7] worked out at 0.73 L/h/kg; in [12], 0.49 L/h/kg; in [14], 0.32 L/h/kg. Besides, the Fh in series [8] is 81%. Besides, in [9], the Fh at 1 µM came to 91%. In series [11], this molecule had a half-life of 960 min. Also, in series [13], the Kd came to 9.83 nM. Further, the ED50 in the series on Rattus norvegicus worked out at 4.5 mg/kg.
